Experiment [1] relates to Mus musculus. As to the kind of experiment: Percentage efficacy to normalize the blood glucose levels to that of normal mouse in ob/ob mouse after 3 days and 8 hours of 100 mg/kg dose administration. In kind it is functional. In a few lines:
(§1)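 Adult male C57BL ob/ob mice, n = 6/group, matched on day-0 blood glucose; non-diabetic animals (<150 mg/dL basal) excluded. Oral dosing each morning days 1-3 in 0.5% CMC with 0.2% Tween-80. Tail-nick blood glucose by YSI analyzer. % efficacy = {1 − ([glc]cpd − 100)/([glc]veh − 100)} × 100. Significance by t-test vs vehicle, p < 0.05.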

For experiment [2], the system named is Mus musculus. As to the kind of experiment: Percentage efficacy to normalize the blood glucose levels to that of normal mouse in ob/ob mouse after 3 days and 4 hours of 30 mg/kg dose administration; Nonsignificant. In kind it is functional, organism-based. Further details: dose 30 mg/kg. In a few lines:
as §1

Experiment [3] relates to Mus musculus. As to the kind of experiment: Percentage efficacy to normalize the blood glucose levels to that of normal mouse in ob/ob mouse after 3 days and 8 hours of 30 mg/kg dose administration. Format: functional. The method, boiled down: as §1
The subject of experiment [4] is Mus musculus. As to the kind of experiment: Percentage efficacy to normalize the blood glucose levels to that of normal mouse in ob/ob mouse after 3 days and 4 hours of 100 mg/kg dose administration; Nonsignificant. Format: functional, organism-based. Details: dose 100 mg/kg. The method, boiled down:
as §1

The test system of experiment [5] is Mus musculus. As to the kind of experiment: Percentage efficacy to normalize the blood glucose levels to that of normal mouse in ob/ob mouse after 3 days and 4 hours of 100 mg/kg dose administration. Format: functional. In a few lines:
as §1

For experiment [6], the species on record is Mus musculus. As to the kind of experiment: Effective dose for glucose lowering in ob/ob mice. In kind it is functional. The method, boiled down: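 ob/ob mice, once-daily oral dosing for 3 days in 0.5% CMC/0.2% Tween-80, or in 40% microemulsion (Cremophor RH40, corn oil-monoglyceride, propylene glycol, ethanol) where stated; tail-nick blood glucose. % efficacy computed as below at selected doses; ED50 from sigmoidal fit of dose-response curve.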

Experiment [7] has as its system Mus musculus. As to the kind of experiment: Percentage efficacy to normalize the blood glucose levels to that of normal mouse in ob/ob mouse after 3 days and 4 hours of 30 mg/kg dose administration. Format: functional. In a few lines: as §1

Regarding `O=C(Cc1cn(-c2cccc(C(F)(F)F)c2)nc1-c1ccc(Cl)c(Cl)c1)N1CCN(C(c2ccccc2)c2ccccc2)CC1`, the Efficacy in experiment [1] was 45%; in experiment [2] it was “Not significant”; in experiment [3], 48%; in experiment [4], “Not significant”.
Regarding `CN(C)C(=O)Cc1cn(-c2cccc(C(F)(F)F)c2)nc1-c1ccc(-c2ccccc2)cc1`, the Efficacy in experiment [5] is on record as 84%; in experiment [1], 69%; in experiment [7], 80%; in experiment [3], 94%. Moreover, the ED50 in experiment [6] is 1.3 mg/kg/day.
As to `CN(C)C(=O)Cc1cn(-c2cccc(C(F)(F)F)c2)nc1-c1ccc2c(c1)Cc1ccccc1-2`, the Efficacy in experiment [5] amounted to 87%; in experiment [1] it was 57%; in experiment [7] it was 113%; in experiment [3], 115%. This molecule displayed a median effective dose (ED50) in experiment [6] of 0.05 mg/kg/day.

The record behind these values is ChEMBL document CHEMBL1134551, “The effect of 1,3-diaryl-[1H]-pyrazole-4-acetamides on glucose utilization in ob/ob mice” (2001).
